PubChem BioAssay AID624062 (Broad Institute, 2012)
Results filed as inconclusive are left out.

Test system: S. cerevisiae W303 JC-1 mitochondrial potential, flow cytometry
Assay: yeast mitochondrial potential disruption, JC-1 dye – flow cytometry, single point, powder samples, mechanism study for antifungal respiration inhibitor project (AID 624062)
Settings: hits give high values
Procedure, shortened: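 Test system: S. cerevisiae W303-1a yeast; medium: SD-CSM growth medium containing 2% glucose; measured by: flow cytometry, 488 nm excitation, JC-1 red FL2 and green FL1; reagent: JC-1 dye at 1 µg/mL; schedule: 4 h compound treatment at 30 °C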

With `CCOC(=O)N1C(=O)C2(CCCCC2)N(c2ccc(C)cc2)C1=S` as the molecule, how does the mitochondrial depolarization score read?
The mitochondrial depolarization score was 18.6.
